Measured values: ChEMBL document CHEMBL1124924, “Aromatic thiazole derivatives: structurally novel and selective serotonin-3 receptor antagonists” (J Med Chem, 1990)

Tests used:
[1] = tested on: Rattus norvegicus; assay: Percent response to 100 ug/kg serotonin was determined as blockade of serotonin-induced bradycardia in anesthetized rat; format: functional
Outline: (§1)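 Rat von Bezold–Jarisch reflex, read as blockade of serotonin-induced bradycardia. Test compound and serotonin were both given iv through a cannula in the right femoral vein.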

[2] = tested on: Rattus norvegicus; assay: Percent inhibition of serotonin-induced B-J reflex (Bezold-Jarisch reflex)in the right femoral vein of rat at a dose of 50 ug/kg; format: functional
Outline: (§2)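 Rats given test compound and serotonin intravenously through a cannula in the right femoral vein. Von Bezold-Jarisch reflex read as blockade of serotonin-induced bradycardia. Otherwise run by a previously published procedure.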

[3] = target: T1, Serotonin 3 (5-HT3) receptor (Rattus norvegicus, UniProt P35563+Q9JJ16); assay: In vitro displacement of [3H]ICS-205-930 from 5-hydroxytryptamine 3 receptor in cultured NG-108-15 […] cells
T1 sequence (P35563 whole entry): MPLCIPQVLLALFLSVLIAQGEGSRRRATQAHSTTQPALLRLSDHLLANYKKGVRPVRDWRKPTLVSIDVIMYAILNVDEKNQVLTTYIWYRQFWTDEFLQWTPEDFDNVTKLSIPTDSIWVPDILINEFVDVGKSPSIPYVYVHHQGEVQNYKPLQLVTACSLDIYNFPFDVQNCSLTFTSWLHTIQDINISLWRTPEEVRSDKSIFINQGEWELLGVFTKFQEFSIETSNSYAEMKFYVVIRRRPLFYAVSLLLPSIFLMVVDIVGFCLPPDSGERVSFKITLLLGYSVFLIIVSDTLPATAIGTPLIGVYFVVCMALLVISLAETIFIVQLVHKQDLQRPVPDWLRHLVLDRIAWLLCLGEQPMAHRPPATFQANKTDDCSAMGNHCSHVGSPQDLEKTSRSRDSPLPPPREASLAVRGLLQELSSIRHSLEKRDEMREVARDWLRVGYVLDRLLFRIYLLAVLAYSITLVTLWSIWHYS
T1 sequence (Q9JJ16 whole entry): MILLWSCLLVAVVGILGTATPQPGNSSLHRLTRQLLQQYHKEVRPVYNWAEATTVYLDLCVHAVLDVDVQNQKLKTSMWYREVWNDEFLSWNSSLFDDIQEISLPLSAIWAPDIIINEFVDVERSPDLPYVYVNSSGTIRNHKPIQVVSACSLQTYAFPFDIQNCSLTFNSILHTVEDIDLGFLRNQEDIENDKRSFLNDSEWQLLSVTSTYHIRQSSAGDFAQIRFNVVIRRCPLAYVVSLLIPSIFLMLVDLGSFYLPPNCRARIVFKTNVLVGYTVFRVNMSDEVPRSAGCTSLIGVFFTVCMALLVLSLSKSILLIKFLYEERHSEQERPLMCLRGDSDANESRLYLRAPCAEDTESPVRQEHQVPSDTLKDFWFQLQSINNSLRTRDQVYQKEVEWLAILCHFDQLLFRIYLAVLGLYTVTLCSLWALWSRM

[4] = tested on: Rattus norvegicus; assay: Percent inhibition of serotonin-induced B-J reflex (Bezold-Jarisch reflex)in the right femoral vein of rat at a dose of 10 ug/kg; format: functional; outline: as §2
[5] = tested on: Rattus norvegicus; assay: (§3) Percent inhibition of serotonin-induced B-J reflex (Bezold-Jarisch reflex)in the right femoral vein of rat at a dose of 100 ug/kg; format: functional; outline: as §2
[6] = tested on: Rattus norvegicus; assay: Percent inhibition of serotonin-induced B-J reflex (Bezold-Jarisch reflex)in the right femoral vein of rat at a dose of 20 ug/kg; format: functional; outline: as §1
[7] = tested on: Rattus norvegicus; assay: (§4) Percent inhibition of serotonin-induced B-J reflex (Bezold-Jarisch reflex)in the right femoral vein of rat at a dose of 2 ug/kg; format: functional; outline: as §1
[8] = tested on: Rattus norvegicus; assay: Percent inhibition of serotonin-induced B-J reflex (Bezold-Jarisch reflex)in the right femoral vein of rat at a dose of 1 mg/kg po; format: functional
[9] = tested on: Rattus norvegicus; assay: as §4; format: functional; outline: as §2; remark: listed apart in the source
[10] = tested on: Rattus norvegicus; assay: as §3; format: functional; outline: as §1; remark: listed apart in the source

SMILES	Response [1]	Ki [3]	inhibition in vivo at 0.02 mg/kg [6]	inhibition in vivo at 0.002 mg/kg [9]	further results
Cc1[nH]c2ccc(O)cc2c1CCN	41%	1220 nM			inhibition in vivo at 0.05 mg/kg [2]: 66%; inhibition in vivo at 0.01 mg/kg [4]: 23%
Cc1[nH]cnc1Cc1nc(-c2c[nH]c3ccccc23)cs1	0%	10.4 nM			inhibition in vivo at 0.1 mg/kg [5]: 45%
N=C(N)NCc1nc(-c2c[nH]c3ccccc23)cs1	60%	3.3 nM	82%		inhibition in vivo at 0.002 mg/kg [7]: 51%; inhibition in vivo at 1 mg/kg [8]: 0%
CN1[C@@H]2CC[C@H]1C[C@@H](OC(=O)c1c[nH]c3ccccc13)C2 [TROPISETRON]	0%			76%	
c1ccc(-c2csc(Cc3c[nH]cn3)n2)cc1	80%	0.99 nM		41%	
Cc1nc(Cc2nc(-c3ccccc3)cs2)c[nH]1	0%	226 nM			inhibition in vivo at 0.1 mg/kg [10]: 7%
Cc1nccn1CC1CCc2c(c3ccccc3n2C)C1=O (centres undefined) [ONDANSETRON]	0%		90%		inhibition in vivo at 0.002 mg/kg [7]: 43%
Cc1[nH]cnc1Cc1nc(-c2ccccc2)cs1	0%	1.5 nM	86%	11%	inhibition in vivo at 1 mg/kg [8]: 67%
Cc1nccn1Cc1nc(-c2c[nH]c3ccccc23)cs1	0%	> 1000 nM			inhibition in vivo at 0.1 mg/kg [10]: 7%
c1ccc2c(-c3csc(Cc4c[nH]cn4)n3)c[nH]c2c1	14%	14.2 nM			inhibition in vivo at 0.1 mg/kg [5]: 63%
